This note sets out measurements from ChEMBL document CHEMBL1143862, “Backbone cyclic peptidomimetic melanocortin-4 receptor agonist as a novel orally administrated drug lead for treating obesity” (J Med Chem, 2008).

The target in series [1] is Melanocortin receptor 5 (Mus musculus) (UniProt P41149). The series can be described thus: Stimulation of mouse MC5R expressed in HEK293 cells relative to NDP-MSH. The class given is cell-based. The method, boiled down: (§1)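 HEK-293 cells stably expressing each melanocortin receptor were transfected with a CRE/β-galactosidase reporter. At 48 h post-transfection, cells were stimulated for 6 h with peptide (10^-4 to 10^-12 M) or 10^-4 M forskolin in DMEM containing 0.1 mg/mL BSA and 0.1 mM IBMX. Lysates were read with ONPG at OD 405 and normalized to protein (OD 595) and to forskolin response. Efficacy is expressed relative to NDP-MSH maximal stimulation.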

Series [2] has as its target Melanocortin receptor 4 (Mus musculus, UniProt P56450). The series can be described thus: Agonist activity at mouse MC4R expressed in HEK293 cells. In kind it is functional, cell-based. The method, boiled down: as §1
The target of series [3] is Melanocyte-stimulating hormone receptor (Mus musculus, UniProt Q01727). In words: Agonist activity at mouse MC1R expressed in HEK293 cells. The class given is functional, cell-based. The method, boiled down: as §1
For a further series, the target named is Melanocortin receptor 5 (Mus musculus, UniProt P41149). In words: Agonist activity at mouse MC5R expressed in HEK293 cells. In kind it is functional, cell-based. Summed up:
as §1

The target in series [4] is Melanocyte-stimulating hormone receptor (Mus musculus) (UniProt Q01727). In words: Stimulation of mouse MC1R expressed in HEK293 cells relative to NDP-MSH. The class given is cell-based. Summed up:
as §1

Series [5] deals with Melanocortin receptor 3 (Mus musculus) (UniProt P33033). In words: Stimulation of mouse MC3R expressed in HEK293 cells relative to NDP-MSH. In kind it is cell-based. Summed up: as §1
Series [6] has as its target Melanocortin receptor 4 (Mus musculus) (UniProt P56450). The series can be described thus: Stimulation of mouse MC4R expressed in HEK293 cells relative to NDP-MSH. The class given is cell-based. Summed up:
as §1

The target of a further series is Melanocortin receptor 3 (Mus musculus, UniProt P33033). The series can be described thus: Agonist activity at mouse MC3R expressed in HEK293 cells. In kind it is functional, cell-based. Summed up: as §1
In series [7] the target is Melanocortin receptor 4 (Homo sapiens, UniProt P32245). The series can be described thus: Displacement of [125I]NDP-alpha-MSH from MC4R.
Series [8] in a line: Permeability across human Caco-2 cells. The class given is ADME, cell-based. Summed up: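 Caco-2 cells (passage 60–66) were seeded on 0.4 µm polycarbonate inserts and used 21–23 days later at stable TEER (300–500 Ωcm²). After 30 min buffer pre-incubation at 37 °C with shaking, compound was added apically.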
In series [9] the test system is Mus musculus. The series can be described thus: Effect on weight gain in ICR:Hsd (CD1) mouse at 0.5 mg/kg/day, po after 12 days relative to control. In kind it is functional. The method, boiled down: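 Mice (n = 9) were weighed daily, then given a daily oral gavage (5 mL/kg) of peptide at 100 µg/ml or water vehicle. Weight change from day 0 was expressed as mean ± SEM and compared with controls by Student's t-test.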

Series [10] is described as follows: Tmax in Wistar rat plasma at 1 mg/kg, iv. In kind it is ADME, organism-based. Details: dose 1 mg/kg, route intravenous. Summed up:
(§2)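 Conscious male Wistar rats with a jugular vein cannula implanted 24 h beforehand received peptide dissolved in water, as an iv bolus of 1 mg/kg (n = 5) or orally at 10 mg/kg (n = 2). Heparinized blood was sampled at several times up to 24 h. Plasma was separated at 4 °C, stored at -70 °C and analysed by HPLC-MS. Parameters came from noncompartmental analysis.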

Series [11] in a line: Cmax in Wistar rat plasma at 1 mg/kg, iv. In kind it is ADME, organism-based. Set-up: dose 1 mg/kg, route intravenous. Summed up: as §2
Series [12] is described as follows: Biodistribution in rat brain at 10 mg/kg, po after 8 hrs. The settings on record: read-out: Drug uptake. The class given is ADME, organism-based. Details: dose 10 mg/kg, route oral. Summed up: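 Rats were dosed at 10 mg/kg, iv or po. Brain was collected 8 h after dosing and extracted by a single protein precipitation (90% acetonitrile/10% formic acid, then 50 mM ammonium formate). Peptide was quantified by validated LC-MS/MS and expressed as […] tissue.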

Series [13] is described as follows: Half life in Wistar rat plasma at 1 mg/kg, iv and 10 mg/kg, po. In kind it is ADME, organism-based. The method, boiled down:
as §2

Series [14] in a line: Tmax in Wistar rat plasma at 10 mg/kg, po. Set-up: dose 10 mg/kg, route oral. In kind it is ADME, organism-based. The method, boiled down:
as §2

A short description of series [15]: AUC in Wistar rat plasma at 1 mg/kg, iv and 10 mg/kg, po. The class given is ADME, organism-based. The method, boiled down:
as §2

The nature of series [16]: Elimination half life in rat. The class given is ADME, tissue-based. The conditions noted are these: plasma. The method, boiled down: as §2
A short description of series [17]: Volume of distribution at steady state in Wistar rat plasma at 1 mg/kg, iv and 10 mg/kg, po. In kind it is ADME, organism-based. The settings on record: read-out: Vdss. Summed up: as §2
Series [18] concerns Mus musculus. The series can be described thus: Reduction of food consumption in ICR:Hsd (CD1) mouse at 0.5 mg/kg, po after 1 hr relative to control. The class given is functional. Set-up: scale not given: the % may be the effect or the level left. The method, boiled down: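 Male ICR:Hsd (CD-1) mice, 7–8 weeks old and individually caged, were fasted 16 h and then gavaged once (5 mL/kg) with peptide at 100 µg/ml or with water vehicle (n = 24). Fixed food portions were given immediately and reweighed at 1, 2, 3, 4 and 5 h. Results are mean ± SEM, analysed by RM ANOVA with Tukey's test.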

The subject of a further series is Rattus norvegicus. In words: Bioavailability in Wistar rat plasma at 1 mg/kg, iv and 10 mg/kg, po. The class given is ADME, organism-based. The settings on record: in vivo. The method, boiled down: as §2
Series [19] can be described thus: Cmax in Wistar rat plasma at 10 mg/kg, po. Details: dose 10 mg/kg, route oral. In kind it is ADME, organism-based. The method, boiled down:
as §2

Numbered stars: 1 amine (or outer) side, 2 acyl side, 3 side chain; on linkers, the order of the positions; unused ones are H or OH. Bridge positions count the residues as written; N and C are the ends. Square brackets hold non-standard residues; d marks the D form. Peptide text beside a SMILES is read from it. NGly(3-aminopropyl) = O=C(CN(CCCN[*:3])[*:1])[*:2]; N(2-Aminoethyl)Gly = O=C(CN(CCN[*:3])[*:1])[*:2]; Adipoyl = O=C(CCCCC(=O)[*:2])[*:1]; Suc = O=C(CCC(=O)[*:2])[*:1]

Melanocyte-stimulating hormone receptor, sequence (Q01727 whole entry): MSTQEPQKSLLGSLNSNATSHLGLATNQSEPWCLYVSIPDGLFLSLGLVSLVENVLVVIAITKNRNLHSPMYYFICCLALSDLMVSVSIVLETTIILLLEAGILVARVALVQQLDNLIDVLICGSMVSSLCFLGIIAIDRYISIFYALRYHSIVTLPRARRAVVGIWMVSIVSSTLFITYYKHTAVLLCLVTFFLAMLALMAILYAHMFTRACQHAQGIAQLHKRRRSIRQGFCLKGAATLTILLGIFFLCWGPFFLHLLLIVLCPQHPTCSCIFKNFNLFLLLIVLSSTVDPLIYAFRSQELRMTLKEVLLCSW
Melanocyte-stimulating hormone receptor (Mus musculus), sequence (Q01727 whole entry, looked up): as the sequence (Q01727 whole entry) above
Melanocortin receptor 5, sequence (P41149 whole entry): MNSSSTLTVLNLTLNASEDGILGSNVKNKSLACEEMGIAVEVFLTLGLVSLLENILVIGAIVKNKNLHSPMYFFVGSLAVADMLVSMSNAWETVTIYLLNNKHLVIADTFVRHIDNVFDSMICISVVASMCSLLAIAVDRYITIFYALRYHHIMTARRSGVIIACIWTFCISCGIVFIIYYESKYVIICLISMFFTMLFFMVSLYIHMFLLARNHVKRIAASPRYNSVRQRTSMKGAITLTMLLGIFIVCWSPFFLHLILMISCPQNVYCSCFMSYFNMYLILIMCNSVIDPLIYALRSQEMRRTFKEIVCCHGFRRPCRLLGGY
Melanocortin receptor 5 (Mus musculus), sequence (P41149 whole entry): as above
Melanocortin receptor 4 (Mus musculus, UniProt P56450), sequence (P56450 whole entry): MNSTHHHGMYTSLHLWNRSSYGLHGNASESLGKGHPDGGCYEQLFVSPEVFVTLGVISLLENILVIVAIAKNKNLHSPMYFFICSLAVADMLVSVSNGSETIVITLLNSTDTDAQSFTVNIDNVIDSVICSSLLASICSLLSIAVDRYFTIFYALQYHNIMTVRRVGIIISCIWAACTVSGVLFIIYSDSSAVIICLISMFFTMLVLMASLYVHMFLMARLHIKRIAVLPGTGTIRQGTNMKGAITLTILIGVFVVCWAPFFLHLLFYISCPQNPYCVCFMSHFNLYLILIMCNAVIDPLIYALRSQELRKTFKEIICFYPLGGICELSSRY
Melanocortin receptor 4 (Mus musculus), sequence (P56450 whole entry): as above
Melanocortin receptor 3, sequence (P33033 whole entry): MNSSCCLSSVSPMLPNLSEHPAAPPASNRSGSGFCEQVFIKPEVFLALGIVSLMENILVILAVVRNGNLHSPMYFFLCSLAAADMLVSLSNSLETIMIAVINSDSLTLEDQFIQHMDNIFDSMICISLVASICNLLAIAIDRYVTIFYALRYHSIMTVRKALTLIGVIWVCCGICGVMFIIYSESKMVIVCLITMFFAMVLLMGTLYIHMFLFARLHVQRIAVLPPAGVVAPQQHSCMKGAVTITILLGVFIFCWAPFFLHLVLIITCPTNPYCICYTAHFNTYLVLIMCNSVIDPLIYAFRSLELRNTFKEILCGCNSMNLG
Melanocortin receptor 3 (Mus musculus), sequence (P33033 whole entry): as above
Melanocortin receptor 4 (Homo sapiens, UniProt P32245), sequence (P32245 whole entry): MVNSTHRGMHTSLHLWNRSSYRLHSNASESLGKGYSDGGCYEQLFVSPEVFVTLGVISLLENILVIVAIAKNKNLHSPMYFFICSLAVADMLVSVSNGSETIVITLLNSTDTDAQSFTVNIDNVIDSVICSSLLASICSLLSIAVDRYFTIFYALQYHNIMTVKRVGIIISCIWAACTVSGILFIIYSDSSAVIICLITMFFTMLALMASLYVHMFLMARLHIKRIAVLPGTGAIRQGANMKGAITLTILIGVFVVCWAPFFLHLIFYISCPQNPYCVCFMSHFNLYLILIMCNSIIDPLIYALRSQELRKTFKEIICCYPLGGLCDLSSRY

With `N=C(N)NCCC[C@@H]1NC(=O)[C@@H](Cc2ccccc2)NC(=O)[C@H](Cc2ccccc2)NC(=O)c2ccccc2C(=O)NCCN(CC(N)=O)C(=O)[C@H](Cc2c[nH]c3ccccc23)NC1=O`, the Efficacy in [1], in series [4], in series [5] and in [6] was 100% each time. In addition, the EC50 at Melanocortin receptor 4 [2] is 150 nM; in series [3], 550 nM; at Melanocortin receptor 5, 390 nM; on Melanocortin receptor 3 it was 20500 nM. On Melanocortin receptor 4 [7], this compound registered an IC50 of 100 nM.

On to `N=C(N)NCCC[C@@H]1NC(=O)[C@@H](Cc2ccccc2)NC(=O)[C@H](Cc2ccccc2)NC(=O)CCCC(=O)NCCN(CC(N)=O)C(=O)[C@H](Cc2c[nH]c3ccccc23)NC1=O`, for which the Efficacy in series [1], in series [4], in [5] and in series [6] was 100% in each case. Moreover, the EC50 came to 18 nM at Melanocortin receptor 4 [2], 120 nM in [3], 20 nM on Melanocortin receptor 5 and 1460 nM at Melanocortin receptor 3. This compound also displayed a Papp in series [8] of 21 ×10⁻⁶ cm/s.

In series [8], `N=C(N)NCCC[C@H](NC(=O)[C@H](Cc1c[nH]c2ccccc12)NC(=O)CN)C(=O)N[C@H](Cc1ccccc1)C(=O)N[C@@H](Cc1ccccc1)C(=O)O` yielded a Papp of 12 ×10⁻⁶ cm/s.

Turning to `N=C(N)NCCC[C@@H]1NC(=O)[C@@H](Cc2ccccc2)NC(=O)[C@H](Cc2ccccc2)NC(=O)CCC(=O)NCCN(CC(N)=O)C(=O)[C@H](Cc2c[nH]c3ccccc23)NC1=O` (F[dF]RW[N(2-Aminoethyl)Gly]-NH2; linker N-5 via Suc), the Efficacy in [1], in series [4], in series [5] and in series [6] was 100% in each case. In addition, the Activity in the series with Mus musculus [9] was found to be 2.8%; in the series on Mus musculus [18] it was 46%. The EC50 at Melanocortin receptor 4 [2] was 4 nM; in [3], 64 nM; at Melanocortin receptor 5, 7 nM; on Melanocortin receptor 3, 770 nM. In addition, the Tmax was 5 min in [10] and 37 min in [14]. The Cmax stood at 977 ng/mL in series [11] and 202 ng/mL in series [19]. The concentration at 8 h in series [12] worked out at 4700 ng/g. Moreover, the half-life was more than 105 min in [13] and 100 min in [16]. In addition, in series [15], the area under the curve (AUC) is 416 ng·h/mL. In addition, the Papp in series [8] is 17.8 ×10⁻⁶ cm/s. The Vd in [17] was 2.1 L/kg. Also, in the series on Rattus norvegicus, the F is recorded as 8.5%.

Consider `N=C(N)NCCC[C@@H]1NC(=O)[C@@H](Cc2ccccc2)NC(=O)[C@H](Cc2ccccc2)NC(=O)CCCCC(=O)NCCCN(CC(N)=O)C(=O)[C@H](Cc2c[nH]c3ccccc23)NC1=O` (F[dF]RW[NGly(3-aminopropyl)]-NH2; linker N-5 via Adipoyl), for which the Efficacy in series [1], in series [4], in [5] and in [6] was 100% in each case. The EC50 amounted to 5 nM at Melanocortin receptor 4 [2], 240 nM in series [3], 26 nM at Melanocortin receptor 5 and 7750 nM at Melanocortin receptor 3. The compound also showed a Papp in series [8] of 19 ×10⁻⁶ cm/s.

`N=C(N)NCCC[C@@H]1NC(=O)[C@@H](Cc2ccccc2)NC(=O)[C@H](Cc2ccccc2)NC(=O)CCC(=O)NCCCN(CC(N)=O)C(=O)[C@H](Cc2c[nH]c3ccccc23)NC1=O` (F[dF]RW[NGly(3-aminopropyl)]-NH2; linker N-5 via Suc): the Efficacy in series [1], in series [4], in series [5] and in series [6] was 100% throughout. Further, the EC50 on Melanocortin receptor 4 [2] was 4 nM; in [3], 28 nM; at Melanocortin receptor 5, 2 nM; on Melanocortin receptor 3, 1260 nM. Also, in series [8], the Papp turned out to be 18.8 ×10⁻⁶ cm/s.

On to `OC[C@@H](O)[C@@H](O)[C@H](O)[C@H](O)CO` [MANNITOL], for which, in series [8], the Papp amounted to 2.05 ×10⁻⁶ cm/s.

With `CC(C)NCC(O)COc1cccc2ccccc12` (stereo not given) [PROPRANOLOL], in [8], the Papp came to 25 ×10⁻⁶ cm/s.
